Calls of active or inactive are those of the source. No cut-off for these calls is given here.
Legend:
[1] = target: T1, Toll-like receptor 7 (Homo sapiens) (UniProt Q9NYK1); assay: Activation of human TLR7 expressed in HEK293XL assessed as fold induction of NF-kappaB activity at 50 ug/ml after 18 hrs by reporter gene assay relative to control
T1 sequence (whole entry): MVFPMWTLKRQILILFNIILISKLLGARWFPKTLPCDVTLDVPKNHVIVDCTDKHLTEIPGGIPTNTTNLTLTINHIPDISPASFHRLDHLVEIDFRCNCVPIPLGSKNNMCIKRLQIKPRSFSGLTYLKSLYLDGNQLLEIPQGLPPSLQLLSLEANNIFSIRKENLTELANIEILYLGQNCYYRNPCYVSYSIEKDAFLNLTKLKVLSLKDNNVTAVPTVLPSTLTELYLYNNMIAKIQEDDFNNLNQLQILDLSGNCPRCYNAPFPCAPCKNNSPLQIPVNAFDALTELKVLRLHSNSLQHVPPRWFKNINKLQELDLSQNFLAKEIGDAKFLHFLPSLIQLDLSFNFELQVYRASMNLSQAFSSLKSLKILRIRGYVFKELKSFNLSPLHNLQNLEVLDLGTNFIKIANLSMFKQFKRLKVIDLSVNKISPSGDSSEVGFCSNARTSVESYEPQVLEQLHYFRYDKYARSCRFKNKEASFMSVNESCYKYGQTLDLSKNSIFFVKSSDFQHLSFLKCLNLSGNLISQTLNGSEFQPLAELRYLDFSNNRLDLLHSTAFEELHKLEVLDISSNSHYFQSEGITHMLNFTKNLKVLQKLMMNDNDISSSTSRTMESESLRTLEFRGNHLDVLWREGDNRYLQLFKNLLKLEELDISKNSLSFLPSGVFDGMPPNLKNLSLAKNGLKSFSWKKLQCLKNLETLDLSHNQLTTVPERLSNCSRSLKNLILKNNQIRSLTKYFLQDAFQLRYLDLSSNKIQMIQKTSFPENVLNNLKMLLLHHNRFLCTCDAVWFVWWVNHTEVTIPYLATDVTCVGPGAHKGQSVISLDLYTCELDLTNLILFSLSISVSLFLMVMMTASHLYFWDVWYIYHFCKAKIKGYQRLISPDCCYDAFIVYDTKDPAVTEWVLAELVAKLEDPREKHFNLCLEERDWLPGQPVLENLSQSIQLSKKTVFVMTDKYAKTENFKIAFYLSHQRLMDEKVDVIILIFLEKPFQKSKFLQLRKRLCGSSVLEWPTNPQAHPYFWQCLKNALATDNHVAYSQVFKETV
Outline: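 HEK293 cells stably expressing human TLR7 or TLR8, transiently transfected with SEAP reporter plasmid; medium replaced, SIMRA compounds added, 18 h incubation. Supernatant SEAP measured by QuantiBlue; expressed as fold increase in NF-κB activity over PBS control. Tabulated data at 50 μg/mL, representative of three independent experiments.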

[2] = organism: Homo sapiens; assay: Ratio of human TLR7 activity to human TLR8 activity
Outline: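 TLR7/TLR8 ratio computed from fold NF-κB (SEAP reporter) activation in HEK293 cells stably expressing human TLR7 versus TLR8, compounds at 50 μg/mL, 18 h exposure; representative of three independent experiments.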

[3] = test system: PBMC; assay: Immunomodulatory activity in human PBMC assessed as induction of IL12 at 50 ug/ml after 24 hrs; assay type: functional, cell-based
Outline: (§1)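 Human PBMCs plated at 5 × 10^6 cells/mL; compounds dissolved in PBS added at various concentrations, 37 °C for 24 h. Supernatant cytokines/chemokines quantified with human Luminex multiplex kit.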

[4] = test system: PBMC; assay: Immunomodulatory activity in human PBMC assessed as induction of TNFalpha at 50 ug/ml after 24 hrs; assay type: functional, cell-based; outline: as §1
[5] = test system: PBMC; assay: Immunomodulatory activity in human PBMC assessed as induction of IFNalpha at 50 ug/ml after 24 hrs; assay type: functional, cell-based; outline: as §1
[6] = test system: PBMC; assay: Immunomodulatory activity in human PBMC assessed as induction of MIP1alpha at 50 ug/ml after 24 hrs; assay type: functional, cell-based; outline: as §1
[7] = test system: PBMC; assay: Immunomodulatory activity in human PBMC assessed as induction of MIP1beta at 50 ug/ml after 24 hrs; assay type: functional, cell-based; outline: as §1
[8] = test system: PBMC; assay: Immunomodulatory activity in human PBMC assessed as induction of IP10 at 50 ug/ml after 24 hrs; assay type: functional, cell-based; outline: as §1
[9] = test system: PBMC; assay: Immunomodulatory activity in human PBMC assessed as induction of MCP1 at 50 ug/ml after 24 hrs; assay type: functional, cell-based; outline: as §1
[10] = test system: PBMC; assay: Immunomodulatory activity in human PBMC assessed as induction of IL6 at 50 ug/ml after 24 hrs; assay type: functional, cell-based; outline: as §1
[11] = test system: PBMC; assay: Immunomodulatory activity in human PBMC assessed as induction of IL1-beta at 50 ug/ml after 24 hrs; assay type: functional, cell-based; outline: as §1
[12] = organism: Homo sapiens; assay: Immunostimulatory activity in human pDC assessed as induction of IP10 at 100 ug/ml after 24 hrs; assay type: functional
Outline: (§2)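 Human pDCs plated at 1 × 10^6 cells/mL; compounds in PBS added, 37 °C for 24 h; supernatant cytokines/chemokines by human Luminex multiplex kit.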

[13] = organism: Homo sapiens; assay: Immunostimulatory activity in human pDC assessed as induction of IL6 at 100 ug/ml after 24 hrs; assay type: functional; outline: as §2
[14] = organism: Homo sapiens; assay: Immunostimulatory activity in human mDC assessed as induction of IFNalpha at 100 ug/ml after 24 hrs; assay type: functional
Outline: (§3)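 Human mDCs isolated from PBMCs by CD19+ B-cell depletion then BDCA1 positive selection; plated at 1 × 10^6 cells/mL, compounds in PBS, 37 °C for 24 h; supernatant cytokines by human Luminex multiplex. Representative of four independent experiments.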

[15] = organism: Homo sapiens; assay: Immunostimulatory activity in human mDC assessed as induction of IP10 at 100 ug/ml after 24 hrs; assay type: functional; outline: as §3
[16] = organism: Homo sapiens; assay: Immunostimulatory activity in human mDC assessed as induction of IL12 at 100 ug/ml after 24 hrs; assay type: functional; outline: as §3
[17] = organism: Homo sapiens; assay: Immunostimulatory activity in human mDC assessed as induction of IL6 at 100 ug/ml after 24 hrs; assay type: functional; outline: as §3
[18] = organism: Homo sapiens; assay: Immunostimulatory activity in human mDC assessed as induction of TNFalpha at 100 ug/ml after 24 hrs; assay type: functional; outline: as §3

fold change (FC) [1] | Ratio [2] | SMILES | Activity [3] [pg/mL] | Activity [4] [pg/mL] | Activity [5] [pg/mL] | Activity [6] [pg/mL] | Activity [7] [pg/mL] | Activity [8] [pg/mL] | Activity [9] [pg/mL] | Activity [10] [pg/mL] | Activity [11] [pg/mL] | Activity [12] | Activity [13] | Activity [14] | Activity [15] | Activity [16] | Activity [17] | Activity [18]
26.6 | 29.6 | Nc1ccn([C@@H]2O[C@H](COP(=O)(S)O[C@H]3[C@@H](O)[C@H](n4cnc5c(N)ncnc54)O[C@@H]3CO)[C@@H](OP(=O)(S)OC[C@H]3O[C@@H](n4ccc5c(=O)[nH]c(N)nc54)[C@H](O)[C@@H]3OP(=O)(S)OC[C@H]3O[C@@H](n4ccc(N)nc4=O)[C@H](O)[C@@H]3OP(=O)(S)OC[C@H]3O[C@@H](n4ccc(=O)[nH]c4=O)[C@H](O)[C@@H]3OP(=O)(S)OC[C@H]3O[C@@H](n4ccc5c(=O)[nH]c(N)nc54)[C@H](O)[C@@H]3OP(=O)(S)OC[C@H]3O[C@@H](n4cnc5c(N)ncnc54)[C@H](O)[C@@H]3OP(=O)(S)OC[C@H]3O[C@@H](n4ccc5c(=O)[nH]c(N)nc54)[C@H](O)[C@@H]3OP(=O)(S)OC[C@H]3O[C@@H](n4ccc(N)nc4=O)[C@H](O)[C@@H]3OP(=O)(S)OC[C@H]3O[C@@H](n4ccc(=O)[nH]c4=O)[C@H](O)[C@@H]3OP(=O)(S)OC[C@H]3O[C@@H](n4ccc(=O)[nH]c4=O)[C@H](O)[C@@H]3OP(=O)(S)OCC(O)COP(=O)(S)O[C@H]3[C@@H](O)[C@H](n4ccc(=O)[nH]c4=O)O[C@@H]3COP(=O)(S)O[C@H]3[C@@H](O)[C@H](n4ccc(=O)[nH]c4=O)O[C@@H]3COP(=O)(S)O[C@H]3[C@@H](O)[C@H](n4ccc(N)nc4=O)O[C@@H]3COP(=O)(S)O[C@H]3[C@@H](O)[C@H](n4ccc5c(=O)[nH]c(N)nc54)O[C@@H]3COP(=O)(S)O[C@H]3[C@@H](O)[C@H](n4cnc5c(N)nc(N)nc54)O[C@@H]3COP(=O)(S)O[C@H]3[C@@H](O)[C@H](n4ccc5c(=O)[nH]c(N)nc54)O[C@@H]3COP(=O)(S)O[C@H]3[C@@H](O)[C@H](n4ccc(=O)[nH]c4=O)O[C@@H]3COP(=O)(S)O[C@H]3[C@@H](O)[C@H](n4ccc(N)nc4=O)O[C@@H]3COP(=O)(S)O[C@H]3[C@@H](O)[C@H](n4ccc5c(=O)[nH]c(N)nc54)O[C@@H]3COP(=O)(S)O[C@H]3[C@@H](O)[C@H](n4ccc(N)nc4=O)O[C@@H]3COP(=O)(S)O[C@H]3[C@@H](O)[C@H](n4cnc5c(N)ncnc54)O[C@@H]3CO)[C@H]2O)c(=O)n1 (stereo not given in full) |  |  |  |  |  |  |  |  |  |  |  |  |  |  |  | 
0.5 | 0.1 | Nc1ccn([C@@H]2O[C@H](COP(=O)(S)O[C@H]3[C@@H](O)[C@H](n4cnc5c(=O)[nH]c(N)nc54)O[C@@H]3COP(=O)(S)O[C@H]3[C@@H](O)[C@H](n4ccc(=O)[nH]c4=O)O[C@@H]3COP(=O)(S)OCCCO)[C@@H](OP(=O)(S)OC[C@H]3O[C@@H](n4ccc(=O)[nH]c4=O)[C@H](O)[C@@H]3OP(=O)(S)OC[C@H]3O[C@@H](n4cnc5c(=O)[nH]c(N)nc54)[C@H](O)[C@@H]3OP(=O)(S)OC[C@H]3O[C@@H](n4ccc(N)nc4=O)[C@H](O)[C@@H]3OP(=O)(S)OC[C@H]3O[C@@H](n4ccc(=O)[nH]c4=O)[C@H](O)[C@@H]3OP(=O)(S)OC[C@H]3O[C@@H](n4ccc(=O)[nH]c4=O)[C@H](O)[C@@H]3OP(=O)(S)OC[C@H]3O[C@@H](n4cnc5c(=O)[nH]c(N)nc54)[C@H](O)[C@@H]3OP(=O)(S)OC[C@H]3O[C@@H](n4ccc(=O)[nH]c4=O)[C@H](O)[C@@H]3OP(=O)(S)OC[C@H]3O[C@@H](n4cnc5c(=O)[nH]c(N)nc54)[C@H](O)[C@@H]3OP(=O)(S)OCC(O)COP(=O)(S)O[C@H]3[C@@H](O)[C@H](n4cnc5c(=O)[nH]c(N)nc54)O[C@@H]3COP(=O)(S)O[C@H]3[C@@H](O)[C@H](n4ccc(=O)[nH]c4=O)O[C@@H]3COP(=O)(S)O[C@H]3[C@@H](O)[C@H](n4cnc5c(=O)[nH]c(N)nc54)O[C@@H]3COP(=O)(S)O[C@H]3[C@@H](O)[C@H](n4ccc(=O)[nH]c4=O)O[C@@H]3COP(=O)(S)O[C@H]3[C@@H](O)[C@H](n4ccc(=O)[nH]c4=O)O[C@@H]3COP(=O)(S)O[C@H]3[C@@H](O)[C@H](n4ccc(N)nc4=O)O[C@@H]3COP(=O)(S)O[C@H]3[C@@H](O)[C@H](n4cnc5c(=O)[nH]c(N)nc54)O[C@@H]3COP(=O)(S)O[C@H]3[C@@H](O)[C@H](n4ccc(=O)[nH]c4=O)O[C@@H]3COP(=O)(S)O[C@H]3[C@@H](O)[C@H](n4ccc(N)nc4=O)O[C@@H]3COP(=O)(S)O[C@H]3[C@@H](O)[C@H](n4cnc5c(=O)[nH]c(N)nc54)O[C@@H]3COP(=O)(S)O[C@H]3[C@@H](O)[C@H](n4ccc(=O)[nH]c4=O)O[C@@H]3COP(=O)(S)OCCCO)[C@H]2O)c(=O)n1 (stereo not given in full) | 570 | 541 | 56 | 4760 | 5730 | 24 | 46700 | 3980 | 568 | Active | Active | Active | Active | Active | Active | Active
